Published values of several laboratories.
Lines come from different studies, so protocols differ.

Compound | target or system | test | system | conditions | endpoint | result
CCOc1ccc(Nc2c3c(nc4ccccc24)CCC3)cc1 | Leishmania donovani | parasite growth | THP-1 | intracellular, amastigote | IC50 | 0.592 µM
CCCCCCCCCCCCCCCCCCOc1cccc(CC(=O)OCC[N+](C)(C)C)c1 | NCI-H522 | cell growth or viability, SRB | – | 10 µM | inhibition | 13.3%
O=C1O[C@H]([C@@H](O)CO)C(O)=C1O | – | ABTS scavenging | – | – | IC50 | 4.24 mg/L
O=C(O)CCC(=O)OCCN(Cc1ccc(Oc2ccc([N+](=O)[O-])cc2)cc1)C(=O)C(Cl)Cl | Leishmania donovani | parasite growth, resazurin | – | 72 h, promastigote | IC50 | 2.68 µM
Oc1ccc(C2NCCc3cc(O)c(O)cc32)cc1O (stereo not drawn) | – | ABTS scavenging | – | 10 min, dark | IC50 | 4.93 µM
O=C1O[C@H]([C@@H](O)CO)C(O)=C1O | – | ABTS scavenging, absorbance | – | dark | IC50 | 5.42 mg/L
CCCCCCCCCCCCCCCCCCOc1cccc(CC(=O)OCCC[N+](C)(C)C)c1 | NCI-H522 | cell growth or viability, SRB | – | 10 µM | inhibition | 21.8%
c1ccc(Oc2ccc(Nc3c4c(nc5ccccc35)CCC4)cc2)cc1 | Leishmania donovani | parasite growth, resazurin | – | promastigote | IC50 | 0.6 µM
COc1cc(C2NCCc3cc(O)c(O)cc32)ccc1O (stereo not drawn) | – | ABTS scavenging | – | 10 min, dark | IC50 | 14 µM
COc1cc(/C=C/C(=O)CC(=O)/C=C/c2ccc(O)c(OC)c2)ccc1O | – | ABTS scavenging | – | 20 min | IC50 | 165 mg/L
O=C1O[C@H]([C@@H](O)CO)C(O)=C1O | – | ABTS scavenging, absorbance | – | – | IC50 | 62.8 µM
CCCCCCCCCCCCCCCCOP(=O)([O-])OCC[N+](C)(C)C | Leishmania donovani | parasite growth | THP-1 | 40 µM, intracellular, amastigote | inhibition | 100%
COc1cccc(C2NCCc3cc(O)c(O)cc32)c1O (stereo not drawn) | – | ABTS scavenging | – | 10 min, dark | IC50 | 8.51 µM
C[C@@H]1[C@H](O)[C@@H](C)/C=C/C=C/C=C/C=C/C=C/C=C/C=C/[C@H](O[C@@H]2O[C@H](C)[C@@H](O)[C@H](N)[C@@H]2O)C[C@@H]2O[C@](O)(C[C@@H](O)C[C@@H](O)[C@H](O)CC[C@@H](O)C[C@@H](O)CC(=O)O[C@H]1C)C[C@H](O)[C@H]2C(=O)O | Leishmania donovani | parasite growth, imaging | THP-1 | 20 nM, intracellular, amastigote | inhibition | 7%
Oc1cc2c(cc1O)C(Cc1ccccc1)NCC2 (stereo not drawn) | – | ABTS scavenging | – | 10 min, dark | IC50 | 8.14 µM
